Results reported in PubChem BioAssay.
A number with no mark means an inactive call. Results filed as inconclusive are left out. Calls of active or inactive are those of the source.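 The calls were made as follows, unless noted: active = inhibition over a set limit, the all-compound mean plus 3 SD, in both replicate runs; inconclusive = over that limit in just one replicate run; inactive = at or under that limit in both runs.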

Legend:
[1] = OD615 S. cerevisiae growth inhibition, permissive medium, pilot counter-assay, permissive growth control for S. cerevisiae lifespan shortening project (AID 705;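 active = growth inhibition above 25% in both replicates, a cutoff set 3 SD above the mean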); conditions: OD615, 24 h, at 10 µM, hits give high values
How it was run: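 Material: engineered DeaD yeast; compound dosing: one dose 10 µM, DMSO 0.25% final; measure: yeast growth inhibition indicated by reduced 24 h OD615; detection: OD615 turbidity read; incubation: cells pre-grown 4 h, then 24 h compound exposure, 30 °C humidified; medium: permissive synthetic complete medium with raffinose and galactose carbon sources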

[2] = Restrictive medium S. cerevisiae growth inhibition, OD615, pilot screen of yeast lifespan reduction project, restrictive growth control (AID 706;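 active = growth inhibition above a set limit, 3 SD over mean compound inhibition, in both replicates, cut at about 43% in these data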;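 also: modified DeaD lifespan yeast strain shifted to restrictive glucose medium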); conditions: OD615, 48 h, at 10 µM, hits give high values
How it was run: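 material = engineered S. cerevisiae DeaD strain | medium = glucose-based CSMM-D restrictive medium | times = 4 h pre-incubation, 48 h exposure at 30 °C | technique = OD615 absorbance reading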

[3] = viability gain of MRP-1-high H69AR cells under doxorubicin, pilot screen, MRP-1 activator project, CellTiter-Glo, duplicate (AID 807;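 active = viability increase at or above a cutoff of the median across tested compounds plus 3 SD, cut at about 8.5% in these data, passing the limit was not always enough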;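 also: compound pretreatment 18-22 h then 72 h combined with doxorubicin; 0% = doxorubicin alone and 100% = vehicle without doxorubicin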); conditions: H69AR viability with doxorubicin, CellTiter-Glo luminescence; at 10 µM; hits give high values
[4] = growth suppression of beta-catenin knockout HCT116, pilot screen, human colon tumor cells (AID 823;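 active = cell viability at or below a set limit in both duplicate runs, the limit being the all-compound median minus 4 SD, cut at about 23% in these data, passing the limit was not always enough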;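 also: 0% = wells killed by 20 µM Hyamine and 100% = untreated DMSO cell wells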); conditions: CellTiter-Glo, 60 h, at 10 µM, hits give low values
[5] = growth suppression of PTEN-deleted HCT116, pilot screen, cell-based, HCT116 clonal line, CellTiter-Glo (AID 824;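 active = viability at or below 27.92% in each of two runs, the all-compound median minus 4 SD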;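 also: 0% = 20 µM Hyamine control and 100% = vehicle cell control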); conditions: 60 h, at 10 µM, hits give low values
[6] = inhibitors of the yeast RAM network, pilot screen, dse1pr::URA3 reporter, 5-FOA selection (AID 869);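 also: 0% = DMSO wells with no growth and 100% = 10 µM 1-NA-PP1 with full growth; RAM network block rescues cells from 5-FOA so hits raise OD615 growth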; conditions: S. cerevisiae dse1pr::URA3 5-FOA growth, OD615, 2 d; at 10 µM; hits give high values; strain carries analog-sensitive mutant Cbk1 kinase
[7] = RAM signaling pathway blockade in yeast – S. cerevisiae, Pdr1DBD-CYC8 efflux-inhibited sensitized strain, primary screen (AID 1298;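 active = RAM network inhibition above 8.4% in each of two replicates, 3 SD over the compound average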;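 also: 0% = DMSO untreated cells without growth and 100% = 10 µM 1-NA-PP1 full growth; higher means more yeast growth rescued from 5-FOA killing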); conditions: S. cerevisiae cbk1-as DSE1-URA3 strain, 5-FOA growth OD615, 2 d; at 50 µM; hits give high values

| Compound | growth inhibition [1] | growth inhibition [2] | viability increase [3] | viability [4] | viability [5] | inhibition [6] | RAM network inhibition [7] |
| --- | --- | --- | --- | --- | --- | --- | --- |
| CCOc1ccc(OCC)c(NS(=O)(=O)c2cccc3nsnc23)c1 | -13.8% | -21.1% | -2.5% | 88.8% | 98% | 2.63% | 3.41% |
| CN=C(NC)SC1CC(=O)N(c2ccccc2)C1=O (configuration not stated) | -8.98% | -4.91% | 1.47% | 109% | 101% | 0.305% | 1.02% |
| O=C(CCSc1ccccc1)NCCSc1ccccn1 | -12.8% | -12% | -2.49% | 96.3% | 94.6% | 2.69% | 0.53% |
| CC(=O)CCc1c(C)c2cccc(C)c2[nH]c1=O | 1.6% | 1.5% | -3.1% | 93.4% | 96.5% | 2.75% | 3.81% |
| O=C(NCc1ccco1)c1ccc2c(c1)N(Cc1ccccc1)C(=O)CS2=O (configuration not stated) | -4.13% | 3.41% | 3.66% | 97.8% | 82.6% | 0.885% | 1.29% |
| COc1ccc(OC)c2[nH]c(=O)c(CCNC(=O)C(C)(C)C)cc12 | -5.16% | -4.56% | 1.19% | 105% | 102% | 0.23% | 0.89% |
| O=C(Nc1nc(-c2ccccn2)cs1)c1ccc(Cl)s1 | 94.1% (active) | 96.8% (active) | -8.93% | 10.6% (active) | 22.1% (active) | -1.18% | -2.58% |
| CCCCn1c(CN2CCN(C(=O)c3ccco3)CC2)nc2c1c(=O)n(C)c(=O)n2C | -3.45% | -7.47% | -4.33% | 101% | 98% | 0.905% | 2.15% |
| CCOC(=O)N1CCC(NC(=O)c2cc3c(-c4ccc(Cl)cc4)nn(C)c3s2)CC1 | -2.75% | -2.64% | -5.61% | 91.4% | 92.1% | -0.04% | 2.43% |
| O=C(CN(Cc1ccccc1F)S(=O)(=O)c1ccc(Cl)cc1)NCCCO | -12.7% | -2.21% | -2.15% | 102% | 93.7% | 0.495% | 1.84% |
| Cc1cc(Nc2cc(C(=O)O)ccc2C)n2ncnc2n1 | 4.96% | -2.32% | 0.41% | 95.9% | 102% | 0.71% | 0.57% |
| c1ccc(-c2ccc(-c3nc(-c4cccnc4)no3)cc2)cc1 | 16.4% | 20% | -0.01% | 80.8% | 89.3% | 0.455% | -0.01% |
| CCCCN(C)c1nc(-c2ccco2)c2c(c1C#N)CC(C)(C)OC2 | -9.48% | 0.09% | -4.56% | 96.3% | 98.3% | 1.63% | -0.79% |
| COc1ccc(CN2CCNC(=O)C2CC(=O)O)c(OC)c1 (configuration not stated) | -18.7% | -24% | -2.1% | 105% | 93.1% | 2.47% | 1.42% |
| Cn1c(=O)[nH]c(=O)c2c1nc(N1CCCC1)n2CC(O)COc1ccccc1 (configuration not stated) | -10.3% | -7.92% | -2.57% | 100% | 102% | 2.5% | 1.94% |
| COc1cc(OC)cc(OCC(O)Cn2cnc3cc(C)c(C)cc32)c1 (configuration not stated) | -4.53% | -8.79% | -5.24% | 80.2% | 80.3% | 1.33% | -0.82% |
| CCOC(=O)C1=C(C)OC(N)=C(C#N)C1c1c(C)nn(-c2ccccc2)c1Cl (configuration not stated) | -11.9% | -20% | -3.98% | 102% | 98.1% | 3.71% | 7.39% |
| COc1ccccc1-c1nnc(SCC(=O)N2CCOCC2)o1 | -12.5% | 0.015% | -3.69% | 93.8% | 95.7% | 1.75% | 2.61% |

| Compound | growth inhibition [1] | growth inhibition [2] | viability increase [3] | viability [4] | viability [5] | inhibition [6] | RAM network inhibition [7] |
| --- | --- | --- | --- | --- | --- | --- | --- |
| Cc1ccc(O)c(C2=NOC(O)(C(F)(F)C(F)F)C2)c1 (configuration not stated) | -0.995% | 9.35% | -5.27% | 93.4% | 92.9% | 0.72% | 5.23% |
| CCC(=O)Nc1nc2c(OC)ccc(C)c2s1 | -17.7% | -14.1% | -5.96% | 96.4% | 92.2% | 0.225% | 1.37% |
| CCCCCn1c(C(C)NC(=O)CCC)nc2ccccc21 (configuration not stated) | -3.78% | -2.23% | -1.22% | 85.7% | 88.7% | -0.165% | 2.32% |
| COCCNC(=O)c1cc2c(-c3ccc(Cl)cc3)nn(C)c2s1 | 3.03% | 8.65% | -6% | 64.6% | 71% | 0.32% | 10.4% |
| CCc1ccc(S(=O)(=O)NCc2csc(-c3cccnc3)n2)s1 | -13.1% | 1.16% | -0.39% | 103% | 101% | 2.68% | 2.28% |
| CCN1CCCC(NC(=O)c2scc3c2CCCC3)C1 (configuration not stated) | -8.03% | -5.2% | -2.12% | 96.5% | 95.1% | 0.625% | -0.09% |
| CSc1ccc(C2C(C#N)=C(N)N(c3ccccc3)C3=C2C(=O)CCC3)cc1 (configuration not stated) | -11.5% | -19.7% | -7.43% | 69.5% | 74.6% | 1.18% | 2.23% |
| Cc1ccc(NC(=O)c2ccco2)cc1C | 4.04% | 0.435% | -3.07% | 95.5% | 90.5% | 0.665% | 0.93% |
| CC(C)Cn1c(CNC(=O)c2ccccc2)nc2ccccc21 | -4.34% | -13.4% | -2.23% | 99.6% | 93.1% | 0.785% | -0.78% |
| Cc1nc2sc(C(c3ccccc3)N3CCN(C)CC3)c(O)n2n1 (configuration not stated) | -3.65% | 8.75% | 0.48% | 100% | 103% | 2.15% | 2.45% |
| O=C(CC(c1ccccc1)c1ccccc1O)NCCN1CCOCC1 (configuration not stated) | 0.155% | -2.5% | -2.74% | 102% | 95.6% | 3.25% | 2.36% |
| O=C(Nc1ccc(F)cc1)C1CCCN(S(=O)(=O)c2cccc3cccnc23)C1 (configuration not stated) | -10.2% | -7.79% | -0.85% | 80.8% | 80.3% | 2.16% | 7.62% |
| C=CCc1c(C)nc(SC)nc1Nc1ccc(C(C)=O)cc1 | -6.88% | -6.6% | -3.83% | 83.8% | 87.1% | 1.53% | 6.87% |
| COC(=O)c1cc(-c2ccc3c(c2)OCO3)nc2ccccc12 | -14.1% | -4.56% | -0.1% | 73.6% | 76.3% | 3.49% | 8.14% |
| CCC(CO)N=CC1=C(O)CC(C)(C)CC1=O (configuration not stated) | 3.97% | -5.8% | -0.8% | 102% | 98.8% | -0.06% | 0.21% |
| Cc1onc(-c2ccccc2Cl)c1C(=O)NCCN1Cc2ccccc2C1=O | -0.695% | 4.3% | -4.11% | 102% | 90.5% | 0.375% | 0.31% |
| COc1ccc(Cl)cc1NC(=O)C1CSC(c2ccncc2)=N1 (configuration not stated) | 1.68% | -12.2% | -8.24% | 65.2% | 61.5% | 0.41% | 5.11% |
| CCCc1n[nH]c2c1C(=O)CC(C)(C)C2 | -9.08% | -9.82% | -1.76% | 95.6% | 102% | 0.98% | 2.76% |
